Key:
[1] = system: V79; assay: In vitro radiosensitizing activity against V-79 hypoxic cells was determined in the presence of the sensitizer under nitrogen at a concentration of 1.0 mM; format: functional, Cricetulus griseus
Outline: (§1)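 Asynchronous monolayer V-79 Chinese hamster cells from exponential cultures, plated in dishes and made hypoxic by purging sealed containers with 95% nitrogen/5% CO2. Drug exposure was 1 h at 37 °C under hypoxia, followed by cobalt-60 irradiation (~240 rad/min, 400–2700 rad). Colonies were grown 6 days at 37 °C, then fixed in ethanol, stained with methylene blue and counted. SER = D0 of hypoxic controls / D0 of drug-treated hypoxic cells.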

[2] = Partition coefficient of the compound; format: ADME; settings: octanol/water
[3] = system: V79; assay: In vitro radiosensitizing activity against V-79 hypoxic cells was determined in the presence of the sensitizer under nitrogen at a concentration of 0.5 mM; format: functional, Cricetulus griseus; outline: as §1
[4] = system: V79; assay: In vitro radiosensitizing activity against V-79 hypoxic cells was determined in the presence of the sensitizer under nitrogen at a concentration of 0.25 mM; format: functional, Cricetulus griseus; outline: as §1
[5] = system: V79; assay: In vitro radiosensitizing activity against V-79 Hypoxic cells was determined in the presence of the sensitizer under nitrogen at a concentration of 0.1 mM; format: functional, Cricetulus griseus; outline: as §1
[6] = system: V79; assay: In vitro radiosensitizing activity against V-79 hypoxic cells was determined in the presence of the sensitizer under nitrogen at a concentration of 0.05 mM; format: functional, Cricetulus griseus; outline: as §1

O=C(OC[C@H]1O[C@@H](n2ccnc2[N+](=O)[O-])[C@H](OC(=O)c2ccccc2)[C@@H]1OC(=O)c1ccccc1)c1ccccc1
SER ([1]; in the assay text read “0.01 mM” for “1.0 mM”): 1
Partition coefficient [2]: 15.66

O=[N+]([O-])c1nccn1C1SC(CO)C(O)C(O)C1O (stereo not drawn)
SER [1]: 1.7
SER [3]: 1.4
Partition coefficient [2]: 0.22
SER [4]: 1.2

O=[N+]([O-])c1nccn1C1OC(CO)C(O)C(O)C1O (stereo not drawn)
SER [1]: 1
Partition coefficient [2]: 0.04

CC(=O)OCC1OC(n2ccnc2[N+](=O)[O-])C(OC(C)=O)C(OC(C)=O)C1OC(C)=O (stereo not drawn)
SER [5]: 1.2
Partition coefficient [2]: 3.31

COC(=O)C1(n2ccnc2[N+](=O)[O-])CC(OC(C)=O)C(NC(C)=O)C(C(OC(C)=O)C(COC(C)=O)OC(C)=O)O1 (stereo not drawn)
SER [1]: 1.6
SER [3]: 1.4
Partition coefficient [2]: 2.56
SER [4]: 1.2

CC(=O)OCC1SC(n2ccnc2[N+](=O)[O-])C(OC(C)=O)C(OC(C)=O)C1OC(C)=O (stereo not drawn)
SER [6]: 1.1
Partition coefficient [2]: 4.22

O=[N+]([O-])c1nccn1C1O[C@H](CO)[C@@H](O)[C@H]1O (stereo partly drawn)
SER [3]: 1.4
Partition coefficient [2]: 0.07

Reference: ChEMBL document CHEMBL1122141, “Potential radiosensitizing agents. 4. 2-Nitroimidazole nucleosides” (J Med Chem, 1982)
